This is an account of results in ChEMBL document CHEMBL1148903, “New decalin derivatives, eujavanoic acids A and B, from Eupenicillium javanicum” (2004).

In test [1] the test system is Aspergillus fumigatus. In words: Antifungal activity against Aspergillus fumigatus up to 100 ug/disk after 48 hrs. It counts as functional, organism-based. An outline of the steps: (§1)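 Paper disk diffusion assay against Aspergillus fumigatus on potato dextrose agar. Compound was applied per disk, and activity was recorded after 48 h incubation. Other assay conditions follow an earlier published method.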

Test [2] concerns Aspergillus fumigatus. In words: Antifungal activity against Aspergillus fumigatus at 10 mg/disk after 48 hrs. It counts as functional. In a few lines: as §1
In test [3] the test system is Aspergillus fumigatus. The test can be described thus: Antifungal activity against Aspergillus fumigatus at 5 mg/disk after 48 hrs. It counts as functional. In a few lines:
as §1

In test [4] the test system is Aspergillus fumigatus. In words: Antifungal activity against Aspergillus fumigatus at 1 mg/disk after 48 hrs. It counts as functional. An outline of the steps: as §1
Test [5] relates to Aspergillus fumigatus. The test can be described thus: Antifungal activity against Aspergillus fumigatus at 0.5 mg/disk after 48 hrs. It counts as functional. An outline of the steps: as §1

Active and inactive are the calls of the source. The rule behind the calls is not given here.

For `C[C@H]1C(=O)C=C2CCCC[C@@H]2[C@H]1CC[C@@H](O)C[C@@H](O)CC(=O)O`, the outcome with Aspergillus fumigatus [1] was inactive.
`CC[C@H](C)C(=O)O[C@H]1CCC[C@@H]2C=C[C@H](C)[C@H](CC[C@@H](O)C[C@@H](O)CC(=O)[O-])[C@@H]12.[Na+]`: the entries for the “inhibition zone (IZ)” value with Aspergillus fumigatus [2], in the test on Aspergillus fumigatus [3] and in the test on Aspergillus fumigatus [4] were 32 mm, 21 mm and 16 mm, respectively. Further, the outcome in the test with Aspergillus fumigatus [5] was inactive.
For `CCOC(=O)C[C@H](O)C[C@H](O)CC[C@@H]1[C@@H]2C(=CCC[C@@H]2OC(=O)[C@@H](C)CC)C=C[C@@H]1C`, the result with Aspergillus fumigatus [2], with Aspergillus fumigatus [3], in the test on Aspergillus fumigatus [4] and with Aspergillus fumigatus [5] was inactive.
Turning to `C[C@@H]1[C@H](O)[C@@H](C)/C=C/C=C/C=C/C=C/C=C/C=C/C=C/[C@H](O[C@@H]2O[C@H](C)[C@@H](O)[C@H](N)[C@@H]2O)C[C@@H]2O[C@](O)(C[C@@H](O)C[C@@H](O)[C@H](O)CC[C@@H](O)C[C@@H](O)CC(=O)O[C@H]1C)C[C@H](O)[C@H]2C(=O)O` [AMPHOTERICIN B], the “inhibition zone (IZ)” value was 13 mm with Aspergillus fumigatus [2], 14 mm with Aspergillus fumigatus [3] and 11 mm in the test with Aspergillus fumigatus [4].
With `C[C@H]1C=CC2=CCC[C@H](O)[C@@H]2[C@H]1CC[C@@H](O)C[C@@H](O)CC(=O)O`, in the test on Aspergillus fumigatus [1], the result was inactive.
On to `C[C@@H]1[C@H](CC[C@@H](O)C[C@@H](O)CC(=O)O)[C@H]2CCCCC2=C[C@H]1O`, for which, in the test on Aspergillus fumigatus [1], the outcome was inactive.
`CC[C@H](C)C(=O)O[C@H]1CCC[C@@H]2CC[C@H](C)[C@H](CC[C@@H](O)C[C@@H](O)CC(=O)[O-])[C@H]21.[Na+]`: the figures for the “inhibition zone (IZ)” value with Aspergillus fumigatus [2] and in the test with Aspergillus fumigatus [3] were 22 mm and 18 mm, respectively. Besides, in the test with Aspergillus fumigatus [5], the result was inactive.
